ChEMBL document CHEMBL1147539, “Synthesis and biological evaluation of novel, selective, nonsteroidal glucocorticoid receptor antagonists” (Bioorg Med Chem Lett, 2004)

What was measured:
[1] = target: T1, Estrogen receptor (Homo sapiens, UniProt P03372); assay: Displacement of [3H]estradiol from human estrogen receptor alpha
T1 sequence (P03372 whole entry): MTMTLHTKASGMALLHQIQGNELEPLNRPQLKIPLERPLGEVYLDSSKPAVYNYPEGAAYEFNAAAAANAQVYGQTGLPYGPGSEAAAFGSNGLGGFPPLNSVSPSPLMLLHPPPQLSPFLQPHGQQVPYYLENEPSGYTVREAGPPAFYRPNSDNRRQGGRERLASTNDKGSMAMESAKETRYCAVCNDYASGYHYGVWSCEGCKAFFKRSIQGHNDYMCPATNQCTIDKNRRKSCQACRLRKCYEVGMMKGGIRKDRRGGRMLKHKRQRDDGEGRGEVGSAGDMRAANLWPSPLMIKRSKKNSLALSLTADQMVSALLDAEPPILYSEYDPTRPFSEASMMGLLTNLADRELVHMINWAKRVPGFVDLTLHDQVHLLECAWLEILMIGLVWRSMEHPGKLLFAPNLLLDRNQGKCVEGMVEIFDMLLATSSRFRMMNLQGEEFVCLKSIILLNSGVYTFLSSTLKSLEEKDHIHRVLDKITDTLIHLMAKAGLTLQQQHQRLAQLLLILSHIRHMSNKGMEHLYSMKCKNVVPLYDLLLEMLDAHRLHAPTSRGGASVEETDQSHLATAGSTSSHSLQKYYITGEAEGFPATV
Summary of the method: (§1)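 Human steroid receptor (PR, MR, AR, ERα) binding measured by radioligand displacement, with IC50s determined in duplicate. Values without a range come from a single experiment, and values with a range are geometric means of repeat experiments.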

[2] = target: T2, Androgen receptor (Homo sapiens, UniProt P10275); assay: Displacement of [3H]mibolerone from human Androgen receptor
T2 sequence (P10275 whole entry): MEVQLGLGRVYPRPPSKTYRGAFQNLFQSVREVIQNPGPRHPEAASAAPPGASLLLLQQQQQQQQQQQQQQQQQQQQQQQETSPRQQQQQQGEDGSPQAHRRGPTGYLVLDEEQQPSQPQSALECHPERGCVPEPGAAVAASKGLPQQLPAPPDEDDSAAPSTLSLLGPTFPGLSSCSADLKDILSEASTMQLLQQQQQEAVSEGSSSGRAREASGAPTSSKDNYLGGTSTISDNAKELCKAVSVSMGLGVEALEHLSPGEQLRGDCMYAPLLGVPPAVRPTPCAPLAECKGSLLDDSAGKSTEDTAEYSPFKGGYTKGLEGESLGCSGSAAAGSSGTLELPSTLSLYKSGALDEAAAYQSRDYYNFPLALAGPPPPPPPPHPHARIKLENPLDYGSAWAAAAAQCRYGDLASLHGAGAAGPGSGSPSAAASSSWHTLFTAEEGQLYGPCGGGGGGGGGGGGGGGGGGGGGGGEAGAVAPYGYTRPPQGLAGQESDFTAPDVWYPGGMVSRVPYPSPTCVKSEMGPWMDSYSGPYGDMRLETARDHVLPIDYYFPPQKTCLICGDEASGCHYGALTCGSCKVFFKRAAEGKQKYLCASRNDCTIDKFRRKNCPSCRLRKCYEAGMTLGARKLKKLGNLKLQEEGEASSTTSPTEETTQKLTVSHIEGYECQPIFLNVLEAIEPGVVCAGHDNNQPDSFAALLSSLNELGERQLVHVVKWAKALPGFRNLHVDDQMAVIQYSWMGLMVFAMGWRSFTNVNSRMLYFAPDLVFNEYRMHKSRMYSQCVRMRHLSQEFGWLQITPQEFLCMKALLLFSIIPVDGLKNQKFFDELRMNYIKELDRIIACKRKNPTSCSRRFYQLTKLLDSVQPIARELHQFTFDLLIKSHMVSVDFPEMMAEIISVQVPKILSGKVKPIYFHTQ

[3] = target: T3, Mineralocorticoid receptor (Homo sapiens, UniProt P08235); assay: Displacement of [3H]aldosterone from human Mineralocorticoid receptor; summary of the method: as §1
T3 sequence (P08235 whole entry): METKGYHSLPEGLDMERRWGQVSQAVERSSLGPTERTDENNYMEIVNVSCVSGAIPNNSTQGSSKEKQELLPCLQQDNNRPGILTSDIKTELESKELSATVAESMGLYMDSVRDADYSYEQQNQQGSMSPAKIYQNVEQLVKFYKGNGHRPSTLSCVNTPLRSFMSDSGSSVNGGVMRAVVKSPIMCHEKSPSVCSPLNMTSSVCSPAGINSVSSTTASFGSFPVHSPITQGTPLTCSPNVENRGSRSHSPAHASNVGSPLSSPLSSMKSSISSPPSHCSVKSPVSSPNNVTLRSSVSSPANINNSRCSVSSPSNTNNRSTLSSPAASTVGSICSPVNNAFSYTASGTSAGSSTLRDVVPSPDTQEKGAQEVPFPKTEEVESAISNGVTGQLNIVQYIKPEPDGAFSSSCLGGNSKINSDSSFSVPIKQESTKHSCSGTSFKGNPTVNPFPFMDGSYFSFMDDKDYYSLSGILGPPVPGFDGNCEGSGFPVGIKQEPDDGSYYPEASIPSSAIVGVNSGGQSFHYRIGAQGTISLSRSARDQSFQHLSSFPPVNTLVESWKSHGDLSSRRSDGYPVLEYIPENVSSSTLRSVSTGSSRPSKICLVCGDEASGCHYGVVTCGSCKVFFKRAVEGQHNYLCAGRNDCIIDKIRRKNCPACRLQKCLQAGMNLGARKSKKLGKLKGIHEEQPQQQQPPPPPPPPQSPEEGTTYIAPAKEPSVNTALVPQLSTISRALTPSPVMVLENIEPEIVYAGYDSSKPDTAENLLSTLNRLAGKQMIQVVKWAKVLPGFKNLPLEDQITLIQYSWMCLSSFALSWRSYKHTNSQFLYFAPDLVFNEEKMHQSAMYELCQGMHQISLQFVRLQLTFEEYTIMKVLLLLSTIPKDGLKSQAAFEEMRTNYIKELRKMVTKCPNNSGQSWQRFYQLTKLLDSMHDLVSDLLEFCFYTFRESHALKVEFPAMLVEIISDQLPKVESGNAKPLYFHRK

Row | Structure (SMILES) | IC50 [1] | IC50 [2] | IC50 [3]
1 | COc1cccc2c1-c1ccc(NS(C)(=O)=O)cc1C(c1cccs1)O2 (stereo not given) | > 10000 nM | > 10000 nM | 2250 nM
2 | CCOc1cccc2c1-c1ccc(NS(C)(=O)=O)cc1C(c1ccccc1)O2 (stereo not given) | > 10000 nM | > 10000 nM | 893 nM
3 | COc1cccc2c1-c1ccc(NS(C)(=O)=O)cc1C(c1ccc(C)cc1)O2 (stereo not given) | > 10000 nM | > 10000 nM | 651 nM
4 | COc1cccc2c1-c1ccc(NS(C)(=O)=O)cc1C(c1ccc(F)cc1)O2 (stereo not given) | > 1000 nM | > 10000 nM | 2480 nM
5 | COc1cccc2c1-c1ccc(NS(C)(=O)=O)cc1C(c1cccc(F)c1)O2 (stereo not given) | > 10000 nM | > 10000 nM | 683 nM
